Results as given in paper PMC6448596 (Cell reports, 2019).

How the values were obtained:
WDR5 [1] = test: Surface plasmon resonance direct affinity measurement; assay type: binding, Human
Outline: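 Enhanced SPR (eSPR) was run externally using purified WDR5 supplied by the authors. Test compounds were prepared as 30 mM DMSO stock solutions.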

Molm13 cells = test: Proliferation assay; assay type: cell-based; settings: Homo sapiens, MOLM-13, 72 h
Outline: (§1)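 CellTiter-Glo, 5,000 cells/well. Cells received 0.1% DMSO or at least five two-fold dilutions of test compound (top 50 μM, final DMSO 0.1%), in triplicate wells and ≥2 biological replicates, for 72 h at 37°C. Reagent was added after equilibration to RT, with 30 min dark incubation before luminescence. Signals were normalized to DMSO wells and GI50 obtained by curve fitting. Curve error bars are SEM.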

K562 cells = test: Proliferation assay; assay type: cell-based; settings: Homo sapiens, K562, 72 h
Outline: as §1

HEL cells = test: Proliferation assay; assay type: cell-based; settings: Homo sapiens, 72 h
Outline: as §1

NOMO-1 cells = test: Proliferation assay; assay type: cell-based; settings: Homo sapiens, NOMO-1, 72 h
Outline: as §1

SET-2 cells = test: Proliferation assay; assay type: cell-based; settings: Homo sapiens, SET-2, 72 h
Outline: as §1

MONO-Mac-6 cells = test: Proliferation assay; assay type: cell-based; settings: Homo sapiens, MONO-MAC-6, 72 h
Outline: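 MONO-MAC-6 cells were maintained in RPMI with 10% FBS, non-essential amino acids and OPI supplement. CellTiter-Glo used 5,000 cells/well and ≥5 two-fold dilutions from 50 μM (0.1% DMSO final), in triplicate wells with ≥2 biological replicates, over 72 h at 37°C.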

MA93 cells = test: Proliferation assay; assay type: cell-based; settings: Homo sapiens, 72 h
Outline: (§2)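 CellTiter-Glo at 2,000 cells/well. MA93 Ras and MA93 FLT3/ITD were maintained in IMDM/20% FBS. Parental MA93 received IMDM/20% FBS plus 10 ng/mL human SCF, TPO, FLT3L, IL3 and IL6. Dosing used ≥5 two-fold dilutions from 50 μM top, 0.1% DMSO final, in triplicate wells with ≥2 biological replicates. Plates ran 72 h at 37°C, followed by 30 min reagent incubation at RT in the dark. GI50 came from DMSO-normalized luminescence.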

MA93 Ras cells = test: Proliferation assay; assay type: cell-based; settings: Homo sapiens, MA9.3RAS, 72 h
Outline: as §2

RN2 cells = test: Proliferation assay; assay type: cell-based, murine; settings: Mus musculus, 72 h
Outline: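 Murine RN2 cells were seeded at 2,500/well and exposed to ≥5 two-fold dilutions (top 50 μM, 0.1% DMSO final) in triplicate wells, with ≥2 biological replicates, for 72 h. MTS reagent was added for 1.25 h at 37°C and absorbance read at 490 nm. Values were normalized to DMSO wells and GI50 fitted. Error bars are SEM.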

[2] = tested on: MV4:11 cells expressing shRNAs against p53; test: Proliferation assay in MV4:11 cells expressing p53 or scrambled shRNAs; assay type: cell-based; settings: Homo sapiens, MV4-11, 72 h, MV4:11 expressing p53 shRNA_941, 3-day treatment
Outline: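 Proliferation was measured in MV4:11 cells carrying scrambled, p53 sh_427 or p53 sh_941 shRNA. Cells received 3-day test compound treatment in a dose–response series, with GI50 derived from the curves.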

MV4:11 cells [3] = test: Growth and viability time course; assay type: cell-based, human
MV4:11 cells [4] = test: Induction of apoptosis; assay type: cell-based, human; settings: 2 μM, up to 6 days
Outline: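 MV4:11 cells were exposed 0–6 days to 2 μM test compound, negative control or 0.1% DMSO, with medium and compound refreshed on day 3. Camptothecin (2 μM, 4 h) served as positive control. 5 × 10^5 cells were stained with Alexa Fluor488–annexin V for 15 min, then propidium iodide for 10 min. Flow cytometry recorded ≥10,000 events, with doublet exclusion and quadrants set on unstained cells. Annexin V+/PI− % is from three biological replicates, SEM.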

[5] = tested on: p53 and p21 protein levels in Molm13 cells; test: p53/p21 induction western blot; assay type: cell-based, human; settings: Molm13, 3 μM, 24 h
Outline: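 Treatment lasted 24 h with test compound or its negative control, at 2 μM in MV4:11 and 3 μM in Molm13. Comparators were 2 μM Nutlin-3 or 0.1% DMSO. Four million cells were PBS-washed and lysed 10 min on ice in Kischkel buffer. p53 and p21 were detected by western blot, with histone H3 as loading control.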

[6] = tested on: gene expression in MV4:11 cells; test: RNA-Seq; assay type: cell-based, human; settings: overlap of RNA-seq and WDR5 ChIP-seq, MV4:11
[7] = tested on: ribosome protein gene expression in MV4:11 cells; test: RT-qPCR quantification of RPG mRNA expression; assay type: cell-based, human; settings: MV4:11, three days, equal concentrations (4 µM) of OICR-9429 and C6
Outline: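 Cells were lysed in Trizol and total RNA isolated on columns with DNase digestion. 1 μg RNA was reverse transcribed with MuLV reverse transcriptase in 20 μl, then diluted three-fold in nuclease-free water before qPCR.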

[8] = tested on: protein synthesis in MV4:11 cells; test: Relative protein synthesis rates; assay type: cell-based, human; settings: MV4:11, 2 μM
Outline: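 Cycloheximide 30 min before OPP served as positive control; an OPP-free sample set background. Alexa647 signal was read by flow (≥10,000 events, doublets excluded). Biological triplicate, SEM.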

[9] = tested on: gamma-H2AX in MV4:11 cells; test: gamma-H2AX immunofluorescence, DNA damage; assay type: cell-based, human; settings: MV4:11, 4 µM
Outline: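 Cells were cytospun onto slides (100,000 cells, 800 rpm, 3 min) and immunostained for γ-H2AX. Mean nuclear γ-H2AX signal was quantified and compared with DMSO by one-way ANOVA with Dunnett's test.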

WDR5 [10] = target: WDR5 (Homo sapiens, UniProt P61964); test: ChIP-Seq of WDR5; assay type: cell-based; settings: MV4:11, 2 μM, 4 h
Outline: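 MV4:11 cells at 10^6/ml were treated 4 h with 2 μM test compound, negative control or 0.1% DMSO. Cells were concentrated to 4 × 10^6/ml in PBS, fixed in 1% formaldehyde for 10 min at RT and quenched with 125 mM glycine. They were lysed in 1% SDS FA buffer. Sheared chromatin was diluted to 0.1% SDS and immunoprecipitated overnight at 4°C with anti-WDR5 (D9E1I or 429A) or IgG on BSA-blocked protein-A agarose. Peaks were compared by normalized average read counts.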

For `Cc1nc(F)ccc1-c1cc(Cn2ccn(C)c2=N)cc(C(=O)NCc2ccc(Cl)c(Cl)c2)c1` [Compound C6, N-(3,4-Dichlorobenzyl)-3-(6-fluoro-2-methylpyridin-3-yl)-5-((2-imino-3-methyl-2,3-dihydro-1H-imidazol-1-yl)methyl)benzamide], the “SPR affinity for WDR5 relative to values calculated by TR-FRET” value (WDR5 [1]) was ≤ 2 fold, the GI50 (Molm13 cells) was 6.43 ± 0.683 µM and the GI50 (K562 cells) was 25.4 ± 2.07 µM. The GI50 (HEL cells) was > 50 µM, the GI50 (NOMO-1 cells) was > 50 µM and the GI50 (SET-2 cells) was > 50 µM. For the same molecule, the GI50 (MONO-Mac-6 cells) was 31.7 ± 2.32 µM, the GI50 (MA93 cells) was 5.04 ± 0.431 µM and the GI50 (MA93 Ras cells) was 20.8 ± 2.62 µM. The GI50 (RN2 cells) was 11.2 ± 1.48 µM, the GI50 [2] was 15 µM and the “inhibition of proliferation, live cells over time” value (MV4:11 cells [3]; 2 μM (GI50 concentration), 1-6 days) was “inhibition of proliferation can be detected within a few days of treatment”. The “cellular viability over time” value (MV4:11 cells [3]; 2 μM, between 2 and 6 days of treatment) was “progressive decrease in cellular viability”, the “annexin V staining, apoptotic cells” value (MV4:11 cells [4]) was “appearance of apoptotic cells” and the “p53 and p21 protein induction” value [5] was “p53 and p21 are also induced”. The “number of WDR5-bound genes induced” value [6] was 1, the “number of WDR5-bound genes repressed” value [6] was 59 and the “transcription of RPGs” value [7] was “inhibited the transcription of RPGs”. For the same molecule, the OPP incorporation ([8]; 1 day) was “measurable reduction in OPP incorporation”, the OPP incorporation ([8]; 6 days) was “roughly half of the cells in the C6-treated population incorporated OPP at levels similar to those of cells treated with CHX” and the “DNA damage response, accumulation of γ-H2AX foci” value [9] was “does not induce a robust DNA damage response”. The “WDR5 binding events on chromatin” value (WDR5 [10]) was “robust decrease in all detectable WDR5 binding events”.
